# Measured values from different studies.
# Target: Mitogen-activated protein kinase kinase kinase kinase 2 (MAP4K2, Homo sapiens, UniProt Q12851)
# Sequence (Q12851 1-820, as in one of the studies): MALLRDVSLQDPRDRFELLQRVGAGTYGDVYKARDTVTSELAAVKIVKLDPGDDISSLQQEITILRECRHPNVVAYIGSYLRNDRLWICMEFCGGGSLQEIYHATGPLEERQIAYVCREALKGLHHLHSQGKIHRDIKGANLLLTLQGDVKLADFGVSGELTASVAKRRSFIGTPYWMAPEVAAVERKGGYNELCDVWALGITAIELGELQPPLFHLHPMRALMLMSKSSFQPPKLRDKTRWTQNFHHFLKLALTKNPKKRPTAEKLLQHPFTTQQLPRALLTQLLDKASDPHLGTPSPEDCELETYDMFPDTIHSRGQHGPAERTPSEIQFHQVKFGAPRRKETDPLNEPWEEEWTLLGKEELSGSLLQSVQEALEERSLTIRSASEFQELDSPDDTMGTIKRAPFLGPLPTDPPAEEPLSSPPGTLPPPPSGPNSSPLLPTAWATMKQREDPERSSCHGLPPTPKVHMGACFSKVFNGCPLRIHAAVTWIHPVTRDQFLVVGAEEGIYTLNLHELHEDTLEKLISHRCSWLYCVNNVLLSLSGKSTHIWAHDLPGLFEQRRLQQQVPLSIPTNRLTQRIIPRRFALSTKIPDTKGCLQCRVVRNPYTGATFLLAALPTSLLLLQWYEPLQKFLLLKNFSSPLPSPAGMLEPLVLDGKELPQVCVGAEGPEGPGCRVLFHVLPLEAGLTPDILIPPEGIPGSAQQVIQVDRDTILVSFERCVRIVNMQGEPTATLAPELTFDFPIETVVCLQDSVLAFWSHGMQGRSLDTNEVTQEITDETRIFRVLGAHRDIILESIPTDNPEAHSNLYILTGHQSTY
assay,setting,remaining binding [%],SMILES
"binding, competition with immobilised ligand",0.1 µM,100,C[C@@H](c1ccc(-n2cnc3c(N)ncnc32)cc1)N1CCc2nn(C)c(Cc3ccccc3)c2C1=O
"binding, competition with immobilised ligand",1 µM,100,C=CC(=O)N1CCC(C(=O)NCC(=O)N2CCN(c3nc(-c4cnc(N)nc4C(F)F)nc(N4CCOCC4)n3)CC2)CC1
"binding, competition with immobilised ligand",1 µM,36,O=C(c1ccc(Nc2ncc(Cl)c(-c3cc4ccccc4s3)n2)cc1)N1CCC(N2CCCC2)CC1
binding,1 µM,100,CN(C)c1nccc(-c2cnn3ncccc23)n1
"cell-free assay, competition with immobilised ligand",0.1 µM,69,Cc1c[nH]c2nccc(Oc3c(F)cc(Nc4cc(Cl)nc(N)n4)cc3F)c12
"binding, competition with immobilised ligand",1 µM,84,Nc1ncc2c(n1)-c1c([nH]c3ccc(C#CC4CC4)cc13)CCCC2
binding,1 µM,100,CN(CCCC(F)(F)F)c1nccc(-c2cnn3ncccc23)n1
"cell-free assay, competition with immobilised ligand",5 µM,17,FC(F)(F)Oc1cccc(-c2cnc3ccc(-c4ccncc4)nn23)c1
binding,1 µM,100,CN(c1nccc(-c2cnn3ncccc23)n1)C1CC1
"cell-free assay, competition with immobilised ligand",1 µM,100,CC(=O)C1=C(C)N(c2cccc(C(F)(F)F)c2)C(=O)N[C@@H]1c1ccc(C#N)nc1
binding,1 µM,99,Cc1cnn2ncc(-c3ccnc(N(C)C)n3)c2c1
"binding, competition with immobilised ligand",1 µM,15,O=C(c1ccc(Nc2ncc(Cl)c(-c3ccc(Cl)s3)n2)cc1)N1CCC(N2CCCC2)CC1
"binding, competition with immobilised ligand",1 µM,100,O=C(NCC1CCOCC1)c1n[nH]cc1NC(=O)c1c(F)cccc1F
"cell-free assay, competition with immobilised ligand",1 µM,100,O=C(O)c1cc(-c2ccc(C3CCNCC3)cc2)c2ccc(-c3ccc(C(F)(F)F)cc3)cc2c1
"binding, competition with immobilised ligand",1 µM,78,COc1cnc(Nc2cccc(S(N)(=O)=O)c2)nc1N1CCN(c2ccccc2)CC1
"cell-free assay, competition with immobilised ligand",1 µM,94,O=C(N1CCS(=O)(=O)CC1)N1C[C@H](c2ccc(OC(F)(F)F)cc2)C[C@H](c2nc(C3CC3)no2)C1
"cell-free assay, competition with immobilised ligand",5 µM,84,COc1ncc2cc3ccccc3nc2c1C#N
"cell-free assay, competition with immobilised ligand",1 µM,83,CO[C@H]1CC[C@H](CNc2ccc(S(=O)(=O)NC(=O)c3ccc(N4CCN(CC5=C(c6ccc(Cl)cc6)CC(C)(C)CC5)CC4)cc3Oc3cnc4[nH]ccc4c3)cc2[N+](=O)[O-])CC1
binding,1 µM,70,C[C@@H]1CCN(c2nccc(-c3cnn4ncccc34)n2)C1
"binding, competition with immobilised ligand",1 µM,52,O=C(c1ccc(Nc2nccc(-c3cc4ccccc4s3)n2)cc1)N1CCC(N2CCCC2)CC1
"cell-free assay, competition with immobilised ligand",1 µM,97,CN(C(=O)c1ccccc1)c1cc(N(C)c2ccc3c(c2)CCc2ccc(C(=O)NCCN4CCOCC4)cc2C3=O)ccc1F
binding,1 µM,70,c1cnn2ncc(-c3ccnc(N4CCC45COC5)n3)c2c1
